Assay results taken from ChEMBL document CHEMBL2169747, “Synthesis and biological properties of highly sequence-specific-alkylating N-methylpyrrole-N-methylimidazole polyamide conjugates” (J Med Chem, 2012).
Active and inactive are the calls of the source. The calls are words filed in the database; no cut-off is given here.

Legend:
[1] = test system: DU-145; experiment: Antitumor activity against human DU145 cells xenografted in BALB/c-nu/nu mouse assessed as effect on tumor growth at 1.6 mg/kg, iv administered as liposomal conjugate for 14 days; format: functional, organism-based; design: dose 1.6 mg/kg
Summary of the method: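 Male BALB/c-nu/nu mice (5 weeks, 15−22 g) with subcutaneous right-subaxillary A549 or DU145 xenografts (3 × 10^6 cells/mouse), grouped by tumor size. Liposomes were made from a lipid film hydrated in water and bath-sonicated 2 h, giving 330 μg/mL conjugate in 17 mM lipid. A single 125 μL intravenous dose (41 μg/mouse) was given on day 0. Tumor size and weight were read every other day for 14 days. n = 5 or 6.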

[2] = test system: A549; experiment: Downregulation of PTPRK gene expression in human A549 cells at 26 nM after 12 hrs by microarray analysis relative to control; format: functional
Summary of the method: (§1)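 A549 cells (RPMI-1640, 10% heat-inactivated FBS, penicillin/streptomycin, 37 °C, 5% CO2) seeded at 4 × 10^5 per 60 mm dish. Exposed 12 h to conjugate at 21, 26, 34 or 100 nM in medium with 0.1% DMSO, against 0.1% DMSO control. Whole-genome (~25 000 genes) expression profiled by microarray.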

[3] = test system: A549; experiment: Downregulation of Q5WOV6 gene expression in human A549 cells at 26 nM after 12 hrs by microarray analysis relative to control; format: functional; summary of the method: as §1
[4] = test system: A549; experiment: Downregulation of HS2ST1 gene expression in human A549 cells at 26 nM after 12 hrs by microarray analysis relative to control; format: functional
Summary of the method: (§2)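 A549 cells, 4 × 10^5 per 60 mm dish, were exposed to conjugate for 12 h in medium with 0.1% DMSO; vehicle control was 0.1% DMSO. Whole human genome (~25 000 genes) expression was profiled by microarray and expression compared with the control.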

[5] = test system: A549; experiment: Downregulation of CTTNBP2 gene expression in human A549 cells at 26 nM after 12 hrs by microarray analysis relative to control; format: functional; summary of the method: as §2
[6] = test system: A549; experiment: Upregulation of PPM1D gene expression in human A549 cells at 26 nM after 12 hrs by microarray analysis relative to control; format: functional
Summary of the method: (§3)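 4 ×10^5 A549 cells seeded per 60 mm dish and treated 12 h with conjugate (21, 26, 34 or 100 nM) in medium; control medium contained 0.1% DMSO, with conjugates added as 0.1% DMSO solutions. Whole human genome (~25 000 genes) expression profiled by microarray against the DMSO control. A549 culture: RPMI-1640 with 10% heat-inactivated FBS, penicillin/streptomycin, 37 °C, 5% CO2.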

[7] = test system: A549; experiment: Downregulation of SUPT3H gene expression in human A549 cells at 34 nM after 12 hrs by microarray analysis relative to control; format: functional; summary of the method: as §1
[8] = test system: A549; experiment: Downregulation of ZNF407 gene expression in human A549 cells at 34 nM after 12 hrs by microarray analysis relative to control; format: functional; summary of the method: as §1
[9] = test system: A549; experiment: Downregulation of Q9P223 gene expression in human A549 cells at 34 nM after 12 hrs by microarray analysis relative to control; format: functional; summary of the method: as §1
[10] = test system: A549; experiment: Downregulation of NP_115632.1 gene expression in human A549 cells at 34 nM after 12 hrs by microarray analysis relative to control; format: functional; summary of the method: as §2
[11] = test system: A549; experiment: Downregulation of GPX6 gene expression in human A549 cells at 34 nM after 12 hrs by microarray analysis relative to control; format: functional; summary of the method: as §2
[12] = test system: A549; experiment: Downregulation of OR1C1 gene expression in human A549 cells at 34 nM after 12 hrs by microarray analysis relative to control; format: functional; summary of the method: as §1
[13] = test system: A549; experiment: Upregulation of U124 gene expression in human A549 cells at 34 nM after 12 hrs by microarray analysis relative to control; format: functional; summary of the method: as §3

SMILES | Activity [1] | fold change (FC) [2] | fold change (FC) [3] | fold change (FC) [4] | fold change (FC) [5] | fold change (FC) [6] | fold change (FC) [7] | fold change (FC) [8] | fold change (FC) [9] | fold change (FC) [10] | fold change (FC) [11] | fold change (FC) [12] | fold change (FC) [13]
CC(=O)Nc1cn(C)c(C(=O)Nc2cc(C(=O)Nc3cc(C(=O)NCCC(=O)Nc4cc(C(=O)NCCCC(=O)Nc5cc(C(=O)NCCC(=O)Nc6cn(C)c(C(=O)Nc7ccc8[nH]c(C(=O)N9CC(CCl)c%10c9cc(O)c9ccccc%109)cc8c7)n6)n(C)c5)n(C)c4)n(C)c3)n(C)c2)n1 (racemic) | Active | 0.257 | 0.324 | 0.329 | 0.36 | 5.7 |  |  |  |  |  |  | 
CC(=O)Nc1cn(C)c(C(=O)Nc2cn(C)c(C(=O)Nc3cc(C(=O)NCCC(=O)Nc4cc(C(=O)NCCCC(=O)Nc5cn(C)c(C(=O)NCCC(=O)Nc6cn(C)c(C(=O)Nc7ccc8[nH]c(C(=O)N9CC(CCl)c%10c9cc(O)c9ccccc%109)cc8c7)n6)n5)n(C)c4)n(C)c3)n2)n1 (racemic) |  |  |  |  |  |  | 0.231 | 0.241 | 0.258 | 0.273 | 0.322 | 0.324 | 5.6
